# According to ChEMBL document CHEMBL3352003, “Sulfonamides with Potent Inhibitory Action and Selectivity against the α-Carbonic Anhydrase from Vibrio cholerae” (ACS Med Chem Lett, 2014):
# Assay: Inhibition of Vibrio cholerae cytosolic carbonic anhydrase by stopped flow CO2 hydration assay
# In short: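 Stopped-flow measurement of the enzyme-catalysed CO2 hydration activity; inhibition is reported as KI (nM).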
row,SMILES,Ki
1,CC(=O)NC(CCCCNC(=O)OC(C)(C)C)C(=O)Nc1cccc(S(N)(=O)=O)c1 (stereo unspecified),8.8 nM
2,COC(=O)C(CCCCNC(=O)OCc1ccccc1)NC(=O)c1ccc(S(N)(=O)=O)cc1 (stereo unspecified),6.2 nM
3,CC(=O)NC(CCCCN/C(=N/C(=O)OC(C)(C)C)NC(=O)OC(C)(C)C)C(=O)NCCc1ccc(S(N)(=O)=O)cc1 (stereo unspecified),9.3 nM
4,CC(=O)NC(CCCCNC(=N)N)C(=O)NCCc1ccc(S(N)(=O)=O)cc1 (stereo unspecified),36.8 nM
5,CC(C)(C)OC(=O)NCCCC(=O)NCc1ccc(S(N)(=O)=O)cc1,6.1 nM
6,N=C(N)NCCCC(=O)NCCc1ccc(S(N)(=O)=O)cc1,29.1 nM
7,NCCCC(=O)NCCc1ccc(S(N)(=O)=O)cc1,77 nM
8,CC(=O)NC(CCCCNC(=O)OC(C)(C)C)C(=O)NCc1ccc(S(N)(=O)=O)cc1 (stereo unspecified),8.9 nM
9,CC(C)(C)OC(=O)NCCCC(=O)NCCc1ccc(S(N)(=O)=O)cc1,304 nM
10,CC(C)(C)OC(=O)NCCCC(=O)Nc1cccc(S(N)(=O)=O)c1,7.6 nM
11,CC(=O)NC(CCCCNC(=O)OC(C)(C)C)C(=O)NCCc1ccc(S(N)(=O)=O)cc1 (stereo unspecified),76.7 nM
12,CC(=O)NC(CCCCN)C(=O)NCc1ccc(S(N)(=O)=O)cc1 (stereo unspecified),29.1 nM
13,CC(C)(C)OC(=O)/N=C(\NCCCC(=O)NCCc1ccc(S(N)(=O)=O)cc1)NC(=O)OC(C)(C)C,95.2 nM
14,N=C(N)NCCCC(=O)NCc1ccc(S(N)(=O)=O)cc1,6.4 nM
15,CC(C)(C)OC(=O)/N=C(\NCCCC(=O)NCc1ccc(S(N)(=O)=O)cc1)NC(=O)OC(C)(C)C,5.8 nM
16,CC(C)(C)OC(=O)NCCCC(=O)Nc1ccc(S(N)(=O)=O)cc1,6.9 nM
17,CC(=O)NC(CCCCN/C(=N/C(=O)OC(C)(C)C)NC(=O)OC(C)(C)C)C(=O)NCc1ccc(S(N)(=O)=O)cc1 (stereo unspecified),9.1 nM
18,NCCCC(=O)NCc1ccc(S(N)(=O)=O)cc1,65.3 nM
20,CC(=O)NC(CCCCNC(=N)N)C(=O)NCc1ccc(S(N)(=O)=O)cc1 (stereo unspecified),8.8 nM
21,CC(=O)NC(CCCCN)C(=O)NCCc1ccc(S(N)(=O)=O)cc1 (stereo unspecified),66.5 nM
